The record followed here is ChEMBL document CHEMBL1275426, “Apoptosis induced by aminoglycosides in LLC-PK1 Cells: comparative study of neomycin, gentamicin, amikacin, and isepamicin using electroporation” (Antimicrob Agents Chemother, 2008).

Calls of active or inactive are those of the source. No cut-off for these calls is given here.

The subject of series [1] is LLC-PK1. Briefly: Induction of apoptosis in pig LLC-PK1 cells at 0.192 to 0.384 mM after 24 hrs electoporated in presence of compound. The class given is functional, cell-based. To be noted: Sus scrofa. Summed up: (§1)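 LLC-PK1 cells were electroporated with or without aminoglycoside at increasing concentrations, up to 0.384 mM, present during the pulse. Cells were then returned to aminoglycoside-free medium. Apoptotic nuclei were enumerated 24 h later. Values are mean ± SD, n = 3, by two-tailed ANOVA against controls.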

The subject of series [2] is LLC-PK1. Briefly: Induction of apoptosis in pig LLC-PK1 cells at 0.064 mM after 24 hrs electoporated in presence of compound. To be noted: Sus scrofa. Format: functional, cell-based. A digest of the protocol: as §1
The subject of series [3] is LLC-PK1. The series is described as follows: Induction of apoptosis in pig LLC-PK1 cells at 6 mM after 1 day by DAPI staining. Format: functional, cell-based. To be noted: Sus scrofa. A digest of the protocol:
(§2)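 LLC-PK1 cells were incubated without drug or with 2 mM or 6 mM aminoglycoside for up to 3 days. Nuclei were stained with DAPI, and the percentage of apoptotic nuclei was counted by microscopy. Camptothecin at 14.3 μM served as positive control. Values are mean ± SD, n = 3, by two-tailed ANOVA against matched controls.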

Series [4] deals with LLC-PK1. Briefly: Induction of apoptosis in pig LLC-PK1 cells at 6 mM after 2 days by DAPI staining. Format: functional, cell-based. To be noted: Sus scrofa. Summed up:
as §2

Series [5] concerns LLC-PK1. The series is described as follows: Induction of apoptosis in pig LLC-PK1 cells at 6 mM after 3 days by DAPI staining. Format: functional, cell-based. To be noted: Sus scrofa. A digest of the protocol: as §2
Series [6] has as its system LLC-PK1. Briefly: Induction of necrosis in pig LLC-PK1 cells assessed as lactate dehydrogenase release. Format: functional, cell-based. To be noted: Sus scrofa.
Series [7] concerns LLC-PK1. Briefly: Induction of apoptosis in pig LLC-PK1 cells upto 9 mM after 2 days by DAPI staining. Format: functional, cell-based. To be noted: Sus scrofa. A digest of the protocol:
(§3)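 LLC-PK1 cells were incubated for 48 h over a concentration series: 0 to 3 mM, or 3 to 9 mM. Apoptotic nuclei were scored as a percentage by DAPI staining under the microscope. Values are mean ± SD, n = 3, by two-tailed ANOVA against drug-free cells.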

The next series relates to Homo sapiens. Briefly: Drug uptake in human at 15 mg/kg. Format: ADME, organism-based. Also noted: dose 15 mg/kg. To be noted: in vivo.
Series [8] has as its system LLC-PK1. Briefly: Induction of apoptosis in pig LLC-PK1 cells assessed as caspase 3 activity at 2 mM after 2 days […]. The class given is functional, cell-based. To be noted: Sus scrofa. A digest of the protocol:
(§4)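 Renal LLC-PK1 cells were incubated up to 3 days with 2 mM drug in continuous exposure. Caspase 3 activity was measured with the fluorogenic substrate N-acetyl-Asp-Glu-Val-Asp-7-amido-4-methylcoumarin and expressed as % of matched untreated controls. The positive control was camptothecin at 14.3 μM. Values are mean ± SD, n = 3, by two-tailed ANOVA against matched controls.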

The test system of series [9] is LLC-PK1. Briefly: Induction of apoptosis in pig LLC-PK1 cells at 0.1mM after 24 hrs electoporated in presence of compound. Format: functional, cell-based. To be noted: Sus scrofa. Summed up:
as §1

Series [10] concerns LLC-PK1. The series is described as follows: Induction of apoptosis in pig LLC-PK1 cells measured at 0 to 3 mM after 2 days by DAPI staining. Format: functional, cell-based. To be noted: Sus scrofa. A digest of the protocol:
as §3

Series [11] deals with LLC-PK1. Briefly: Induction of apoptosis in pig LLC-PK1 cells at 2 mM by DAPI staining. Format: functional, cell-based. To be noted: Sus scrofa, TDE = time-dependent effect. A digest of the protocol:
as §2

Series [12] has as its system LLC-PK1. The series is described as follows: Induction of apoptosis in pig LLC-PK1 cells assessed as caspase 3 activity at 2 mM after 1 day […]. The class given is functional, cell-based. To be noted: Sus scrofa. Summed up:
as §4

Consider `CN[C@@H]1[C@@H](O)[C@@H](O[C@@H]2[C@@H](O)[C@H](O[C@H]3O[C@H](CN)[C@@H](O)[C@H](O)[C@H]3O)[C@@H](N)C[C@H]2NC(=O)[C@@H](O)CN)OC[C@]1(C)O`, for which the outcome with LLC-PK1 [1] was Active.

Regarding `NC[C@@H]1O[C@H](O[C@H]2[C@@H](O)[C@H](O[C@@H]3[C@@H](O)[C@H](N)C[C@H](N)[C@H]3O[C@H]3O[C@H](CN)[C@@H](O)[C@H](O)[C@H]3N)O[C@@H]2CO)[C@H](N)[C@@H](O)[C@@H]1O`, the outcome in the series on LLC-PK1 [2] was Active.

On to `NCC[C@H](O)C(=O)N[C@@H]1C[C@H](N)[C@@H](O[C@H]2O[C@H](CN)[C@@H](O)[C@H](O)[C@H]2O)[C@H](O)[C@H]1O[C@H]1O[C@H](CO)[C@@H](O)[C@H](N)[C@H]1O` [AMIKACIN], for which the outcome in the series on LLC-PK1 [3], in the series with LLC-PK1 [4], in the series with LLC-PK1 [6] and in the series with LLC-PK1 [7] was inactive. For the same compound, the result with LLC-PK1 [5] was Active. Further, in the series on Homo sapiens, the Drug uptake was determined as 25.6 µmol/kg.

On to GENTAMICIN [listing 1 of 2 here], for which the Drug uptake in the series with Homo sapiens came to 8.56 µmol/kg.

Consider GENTAMICIN [listing 2 of 2 here], for which the result with LLC-PK1 [8], in the series with LLC-PK1 [9] and with LLC-PK1 [12] was Active. In addition, the Activity result in the series with LLC-PK1 [10] was “Dose-dependent effect”; in the series with LLC-PK1 [11], “tde”.
